Measured values: ChEMBL document CHEMBL3621126, “Difluoromethyl ketones: Potent inhibitors of wild type and carbamate-insensitive G119S mutant Anopheles gambiae acetylcholinesterase” (Bioorg Med Chem Lett, 2015)

Target: T1, Acetylcholinesterase (Anopheles gambiae, UniProt Q869C3)
T1 sequence (Q869C3 whole entry): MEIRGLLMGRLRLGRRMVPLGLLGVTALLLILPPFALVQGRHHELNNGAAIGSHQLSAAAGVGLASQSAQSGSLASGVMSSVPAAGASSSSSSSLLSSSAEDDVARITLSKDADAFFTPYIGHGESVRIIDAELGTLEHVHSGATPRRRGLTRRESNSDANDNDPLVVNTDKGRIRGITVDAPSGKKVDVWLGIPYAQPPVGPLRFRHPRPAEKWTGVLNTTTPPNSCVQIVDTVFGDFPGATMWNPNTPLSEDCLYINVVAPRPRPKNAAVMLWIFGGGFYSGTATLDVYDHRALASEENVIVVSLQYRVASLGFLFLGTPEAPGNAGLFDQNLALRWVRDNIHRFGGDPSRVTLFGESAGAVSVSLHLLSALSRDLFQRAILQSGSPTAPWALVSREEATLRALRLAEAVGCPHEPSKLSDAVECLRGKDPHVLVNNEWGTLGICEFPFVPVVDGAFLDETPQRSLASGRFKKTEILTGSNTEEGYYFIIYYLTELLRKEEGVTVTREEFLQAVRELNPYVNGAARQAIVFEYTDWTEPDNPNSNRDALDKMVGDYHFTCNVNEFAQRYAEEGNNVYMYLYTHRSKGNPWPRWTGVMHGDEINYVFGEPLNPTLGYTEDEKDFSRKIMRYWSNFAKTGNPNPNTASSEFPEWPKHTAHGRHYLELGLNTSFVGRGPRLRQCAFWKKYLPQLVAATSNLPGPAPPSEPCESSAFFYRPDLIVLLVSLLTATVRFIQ
Assay: Inhibition of recombinant Anopheles gambiae wild type AChE after 60 mins by Ellman assay
Details: not given
Work on CCC(CC)n1cc(C(=O)C(F)(F)F)cn1 yielded an IC50 of 0.68 nM.
CCCC(C)n1cc(C(=O)CF)cn1 (stereo not given) gave an IC50 of 3290 nM.
CCC(C)n1cc(C(=O)C(F)F)cn1 (stereo not given) gave an IC50 of 25.2 nM.
CC(C)(C)c1cccc(C(=O)C(F)(F)F)c1 showed an IC50 of 18.1 nM.
Work on O=C(c1cnn(C2CCCC2)c1)C(F)F yielded an IC50 of 134 nM.
Work on COP(=O)(OC)OC=C(Cl)Cl [DICHLORVOS] yielded an IC50 of 60.1 nM.
CC(C)Cn1cc(C(=O)C(F)(F)F)cn1 gave an IC50 of 1040 nM.
CC(C)Cn1cc(C(=O)CF)cn1 showed an IC50 of over 10000 nM.
In the case of CCC(C)n1cc(C(=O)CF)cn1 (stereo not given), the IC50 is reported as 2860 nM.
O=C(CF)c1cnn(C2CCCC2)c1 showed an IC50 of 1540 nM.
CC(C)n1cc(C(=O)C(F)(F)F)cn1 showed an IC50 of 285 nM.
With C[Si](C)(C)c1cccc(C(=O)C(F)(F)F)c1 the IC50 was 257 nM.

Target: Acetylcholinesterase (Anopheles gambiae) (UniProt Q869C3)
Sequence (Q869C3 39-737 limits assumed): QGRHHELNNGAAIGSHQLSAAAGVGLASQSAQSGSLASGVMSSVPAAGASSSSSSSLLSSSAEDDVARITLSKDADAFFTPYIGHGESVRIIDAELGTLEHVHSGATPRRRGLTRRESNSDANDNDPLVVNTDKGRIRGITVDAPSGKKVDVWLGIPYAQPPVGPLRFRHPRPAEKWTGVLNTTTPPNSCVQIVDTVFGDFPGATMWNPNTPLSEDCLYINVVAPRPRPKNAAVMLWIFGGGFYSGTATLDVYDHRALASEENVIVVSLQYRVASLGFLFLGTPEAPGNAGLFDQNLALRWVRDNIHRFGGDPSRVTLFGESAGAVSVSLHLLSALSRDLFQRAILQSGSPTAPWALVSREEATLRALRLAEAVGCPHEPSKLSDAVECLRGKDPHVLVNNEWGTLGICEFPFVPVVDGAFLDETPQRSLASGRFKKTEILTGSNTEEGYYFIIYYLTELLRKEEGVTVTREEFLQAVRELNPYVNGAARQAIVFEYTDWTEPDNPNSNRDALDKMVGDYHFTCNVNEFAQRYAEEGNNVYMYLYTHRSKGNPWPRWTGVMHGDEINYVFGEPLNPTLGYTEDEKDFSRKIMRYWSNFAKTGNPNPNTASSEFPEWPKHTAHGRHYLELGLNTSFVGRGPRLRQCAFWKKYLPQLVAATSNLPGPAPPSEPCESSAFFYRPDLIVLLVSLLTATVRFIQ
Assay: Inhibition of recombinant Anopheles gambiae wild type AChE by Ellman assay
Details: TDE = time-dependent effect
Procedure, shortened: (§1)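 Modified Ellman assay in microtiter plates with recombinant enzymes (human AChE, wild-type or G119S Anopheles gambiae AChE). Inhibitor preincubated 10 or 60 min at 23 ± 1°C, pH 7.7, 0.1% (v/v) DMSO, before adding substrate. Ten inhibitor concentrations were run alongside inhibitor-free control wells. IC50 was taken from sigmoidal plots of residual activity (v/v0) vs [I].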
In the case of CCC(CC)n1cc(C(=O)C(F)(F)F)cn1, the inhibition is reported as “tde”.
In the case of CC(C)(C)c1cccc(C(=O)C(F)(F)F)c1, the inhibition is reported as “tde”.
In the case of CC(C)Cn1cc(C(=O)C(F)(F)F)cn1, the inhibition is reported as “tde”.
For CC(C)n1cc(C(=O)C(F)(F)F)cn1, the inhibition was “tde”.
For C[Si](C)(C)c1cccc(C(=O)C(F)(F)F)c1, the inhibition was “tde”.

Target: T2, Acetylcholinesterase (Homo sapiens, UniProt P22303)
T2 sequence (P22303 whole entry): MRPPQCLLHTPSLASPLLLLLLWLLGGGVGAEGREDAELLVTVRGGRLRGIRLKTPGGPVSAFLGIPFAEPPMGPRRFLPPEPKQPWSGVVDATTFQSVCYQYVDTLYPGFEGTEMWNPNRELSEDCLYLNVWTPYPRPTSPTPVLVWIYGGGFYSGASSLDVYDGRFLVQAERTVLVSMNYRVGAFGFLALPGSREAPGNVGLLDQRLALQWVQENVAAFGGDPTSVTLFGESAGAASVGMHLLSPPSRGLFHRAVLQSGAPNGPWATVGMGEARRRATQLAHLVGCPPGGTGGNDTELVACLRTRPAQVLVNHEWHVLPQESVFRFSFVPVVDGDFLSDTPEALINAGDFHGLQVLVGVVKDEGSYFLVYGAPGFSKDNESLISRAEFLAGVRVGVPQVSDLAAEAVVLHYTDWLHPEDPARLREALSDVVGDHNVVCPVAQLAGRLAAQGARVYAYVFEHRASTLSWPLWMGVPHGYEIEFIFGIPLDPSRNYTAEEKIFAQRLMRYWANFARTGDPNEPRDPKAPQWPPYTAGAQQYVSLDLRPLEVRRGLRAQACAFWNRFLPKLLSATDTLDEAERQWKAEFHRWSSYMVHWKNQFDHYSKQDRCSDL
Assay: Inhibition of recombinant human AChE after 60 mins by Ellman assay
Details: not given
In the case of CCC(CC)n1cc(C(=O)C(F)(F)F)cn1, the IC50 is reported as 2.27 nM.
CCCC(C)n1cc(C(=O)CF)cn1 (stereo not given) showed an IC50 of 17600 nM.
Work on CCC(C)n1cc(C(=O)C(F)F)cn1 (stereo not given) yielded an IC50 of 85.9 nM.
Compound CC(C)(C)c1cccc(C(=O)C(F)(F)F)c1 has an IC50 of 5 nM.
O=C(c1cnn(C2CCCC2)c1)C(F)F gave an IC50 of 244 nM.
Work on CC(C)Cn1cc(C(=O)C(F)(F)F)cn1 yielded an IC50 of 678 nM.
Compound CC(C)Cn1cc(C(=O)CF)cn1 has an IC50 of over 10000 nM.
Compound CCC(C)n1cc(C(=O)CF)cn1 (stereo not given) has an IC50 of 18000 nM.
With O=C(CF)c1cnn(C2CCCC2)c1 the IC50 was 1310 nM.
Compound CC(C)n1cc(C(=O)C(F)(F)F)cn1 has an IC50 of 121 nM.
Work on C[Si](C)(C)c1cccc(C(=O)C(F)(F)F)c1 yielded an IC50 of 92.9 nM.

Tested on: not listed separately
Assay: Inhibition of recombinant Anopheles gambiae AChE G119S mutant after 60 mins by Ellman assay
Details: not given
Compound CCC(CC)n1cc(C(=O)C(F)(F)F)cn1 has an IC50 of 1730 nM.
For CCCC(C)n1cc(C(=O)CF)cn1 (stereo not given), the IC50 was over 10000 nM.
CCC(C)n1cc(C(=O)C(F)F)cn1 (stereo not given) showed an IC50 of 185 nM.
CC(C)(C)c1cccc(C(=O)C(F)(F)F)c1 gave an IC50 of 20800 nM.
With O=C(c1cnn(C2CCCC2)c1)C(F)F the IC50 was 3390 nM.
COP(=O)(OC)OC=C(Cl)Cl [DICHLORVOS] showed an IC50 of 300 nM.
Compound CC(C)Cn1cc(C(=O)C(F)(F)F)cn1 has an IC50 of over 10000 nM.
With CC(C)Cn1cc(C(=O)CF)cn1 the IC50 was over 10000 nM.
Compound CCC(C)n1cc(C(=O)CF)cn1 (stereo not given) has an IC50 of over 10000 nM.
With O=C(CF)c1cnn(C2CCCC2)c1 the IC50 was over 10000 nM.
With CC(C)n1cc(C(=O)C(F)(F)F)cn1 the IC50 was over 10000 nM.
In the case of C[Si](C)(C)c1cccc(C(=O)C(F)(F)F)c1, the IC50 is reported as 10100 nM.

Tested on: Anopheles gambiae
Assay: Insecticidal activity against Anopheles gambiae G3 assessed as torsal contact toxicity by measuring mortality at 1000 ug/mL after 24 hrs by filter paper based method
Type: functional
Details: G3, 24 h
Procedure, shortened: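 Adult susceptible G3 An. gambiae were tested by the WHO treated-paper tarsal contact protocol. Papers were treated with ethanolic compound solutions at 1000 µg/mL and dried overnight. Mosquitoes were exposed 1 h and mortality recorded after 24 h.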
Compound CCC(CC)n1cc(C(=O)C(F)(F)F)cn1 has a mortality at 1000 µg/mL of 40%.
Work on CCCC(C)n1cc(C(=O)CF)cn1 (stereo not given) yielded a mortality at 1000 µg/mL of 20%.
CCC(C)n1cc(C(=O)C(F)F)cn1 (stereo not given) showed a mortality at 1000 µg/mL of 50%.
CC(C)(C)c1cccc(C(=O)C(F)(F)F)c1 showed a mortality at 1000 µg/mL of 8%.
For O=C(c1cnn(C2CCCC2)c1)C(F)F, the mortality at 1000 µg/mL was 0%.
Work on CC(C)Cn1cc(C(=O)CF)cn1 yielded a mortality at 1000 µg/mL of 20%.
For CCC(C)n1cc(C(=O)CF)cn1 (stereo not given), the mortality at 1000 µg/mL was 65%.
O=C(CF)c1cnn(C2CCCC2)c1 showed a mortality at 1000 µg/mL of 0%.
CC(C)n1cc(C(=O)C(F)(F)F)cn1 showed a mortality at 1000 µg/mL of 20%.
C[Si](C)(C)c1cccc(C(=O)C(F)(F)F)c1 gave a mortality at 1000 µg/mL of 10%.

Tested on: not listed separately
Assay: Inhibition of Anopheles gambiae AChE G119S mutant after 10 mins by Ellman assay
Details: not given
CCC(CC)n1cc(C(=O)C(F)(F)F)cn1 showed an IC50 of over 10000 nM.
For CCCC(C)n1cc(C(=O)CF)cn1 (stereo not given), the IC50 was over 10000 nM.
CCC(C)n1cc(C(=O)C(F)F)cn1 (stereo not given) showed an IC50 of 452 nM.
Compound CC(C)(C)c1cccc(C(=O)C(F)(F)F)c1 has an IC50 of over 10000 nM.
O=C(c1cnn(C2CCCC2)c1)C(F)F gave an IC50 of 3220 nM.
For COP(=O)(OC)OC=C(Cl)Cl [DICHLORVOS], the IC50 was 1650 nM.
For CC(C)Cn1cc(C(=O)C(F)(F)F)cn1, the IC50 was over 10000 nM.
Compound CC(C)Cn1cc(C(=O)CF)cn1 has an IC50 of over 10000 nM.
Compound CCC(C)n1cc(C(=O)CF)cn1 (stereo not given) has an IC50 of over 10000 nM.
Work on O=C(CF)c1cnn(C2CCCC2)c1 yielded an IC50 of over 10000 nM.
With CC(C)n1cc(C(=O)C(F)(F)F)cn1 the IC50 was over 10000 nM.
Work on C[Si](C)(C)c1cccc(C(=O)C(F)(F)F)c1 yielded an IC50 of over 10000 nM.

Tested on: Anopheles gambiae
Assay: Insecticidal activity against Anopheles gambiae G3 assessed as fumigation mortality at 1000 ng/mL after 24 hrs by mason jar assay
Type: functional
Details: G3, 24 h
Procedure, shortened: (§2)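 Fumigation of adult G3 An. gambiae in a sealed 1 L vessel, with % mortality read after 24 h. Nominal concentration was calculated from the inhibitor mass delivered and the vessel volume.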
With CCC(CC)n1cc(C(=O)C(F)(F)F)cn1 the mortality at 1 µg/mL was 86%.

Target: T2, Acetylcholinesterase
Assay: Inhibition of recombinant human AChE after 10 mins by Ellman assay
Details: not given
For CCC(CC)n1cc(C(=O)C(F)(F)F)cn1, the IC50 was 3.77 nM.
In the case of CCCC(C)n1cc(C(=O)CF)cn1 (stereo not given), the IC50 is reported as 24200 nM.
Work on CCC(C)n1cc(C(=O)C(F)F)cn1 (stereo not given) yielded an IC50 of 110 nM.
In the case of CC(C)(C)c1cccc(C(=O)C(F)(F)F)c1, the IC50 is reported as 14.6 nM.
Compound O=C(c1cnn(C2CCCC2)c1)C(F)F has an IC50 of 208 nM.
In the case of CC(C)Cn1cc(C(=O)C(F)(F)F)cn1, the IC50 is reported as 591 nM.
Compound CC(C)Cn1cc(C(=O)CF)cn1 has an IC50 of over 10000 nM.
With CCC(C)n1cc(C(=O)CF)cn1 (stereo not given) the IC50 was 16900 nM.
O=C(CF)c1cnn(C2CCCC2)c1 gave an IC50 of 2500 nM.
With CC(C)n1cc(C(=O)C(F)(F)F)cn1 the IC50 was 77.5 nM.
Work on C[Si](C)(C)c1cccc(C(=O)C(F)(F)F)c1 yielded an IC50 of 285 nM.

Tested on: Anopheles gambiae
Assay: Insecticidal activity against Anopheles gambiae G3 assessed as mortality at 50 ng/insect after 24 hrs (reference value: 11 +/- 4%)
Type: functional
Details: not given
Work on CCC(CC)n1cc(C(=O)C(F)(F)F)cn1 yielded a mortality of 65%.
With COP(=O)(OC)OC=C(Cl)Cl [DICHLORVOS] the mortality was 83%.

Tested on: Anopheles gambiae
Assay: Insecticidal activity against Anopheles gambiae G3 assessed as fumigation mortality at 10 ng/mL after 24 hrs by mason jar assay
Type: functional
Details: G3, 24 h
Procedure, shortened: as §2
With COP(=O)(OC)OC=C(Cl)Cl [DICHLORVOS] the mortality at 0.01 µg/mL was 100%.

Tested on: Anopheles gambiae
Assay: Ratio of IC50 for recombinant Anopheles gambiae AChE G119S mutant to IC50 for recombinant wild type Anopheles gambiae AChE after 60 mins
Details: not given
CCC(CC)n1cc(C(=O)C(F)(F)F)cn1 gave a Ratio IC50 of 2500.

Target: T2, Acetylcholinesterase
Assay: Inhibition of recombinant human AChE by Ellman assay
Details: TDE = time-dependent effect
Procedure, shortened: as §1
For CCC(CC)n1cc(C(=O)C(F)(F)F)cn1, the inhibition was “tde”.
With CC(C)(C)c1cccc(C(=O)C(F)(F)F)c1 the inhibition was “tde”.
For CC(C)Cn1cc(C(=O)C(F)(F)F)cn1, the inhibition was “tde”.
With CC(C)n1cc(C(=O)C(F)(F)F)cn1 the inhibition was “tde”.
For C[Si](C)(C)c1cccc(C(=O)C(F)(F)F)c1, the inhibition was “tde”.

Target: T1, Acetylcholinesterase
Assay: Inhibition of recombinant Anopheles gambiae wild type AChE after 10 mins by Ellman assay
Details: not given
For CCC(CC)n1cc(C(=O)C(F)(F)F)cn1, the IC50 was 2.75 nM.
CCCC(C)n1cc(C(=O)CF)cn1 (stereo not given) showed an IC50 of 3520 nM.
In the case of CCC(C)n1cc(C(=O)C(F)F)cn1 (stereo not given), the IC50 is reported as 26.3 nM.
Compound CC(C)(C)c1cccc(C(=O)C(F)(F)F)c1 has an IC50 of 53.4 nM.
With O=C(c1cnn(C2CCCC2)c1)C(F)F the IC50 was 106 nM.
COP(=O)(OC)OC=C(Cl)Cl [DICHLORVOS] gave an IC50 of 324 nM.
Work on CC(C)Cn1cc(C(=O)C(F)(F)F)cn1 yielded an IC50 of 950 nM.
CC(C)Cn1cc(C(=O)CF)cn1 showed an IC50 of over 10000 nM.
Compound CCC(C)n1cc(C(=O)CF)cn1 (stereo not given) has an IC50 of 2750 nM.
In the case of O=C(CF)c1cnn(C2CCCC2)c1, the IC50 is reported as 5860 nM.
In the case of CC(C)n1cc(C(=O)C(F)(F)F)cn1, the IC50 is reported as 142 nM.
C[Si](C)(C)c1cccc(C(=O)C(F)(F)F)c1 gave an IC50 of 848 nM.
